An excerpt weighted towards active compounds, which were near 1.9% of everything screened.
SR-BI HDL uptake = inhibitors of SR-BI mediated HDL lipid uptake, primary screen, ldlA[mSR-BI] cells, fluorescence, single point | Scavenger receptor class B member 1 (Mus musculus), Q61009 | ldlA[mSR-BI] CHO cells, DiI-HDL uptake fluorescence, 3 h | inhibition, % at 12.5 µM | 0.96% of 320,000 active | AID 488896, 2010;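 active = mean replicate inhibition of at least 70% and a set share of replicates each scoring 70 or more; inconclusive = meets just one of the two criteria; inactive = fails both criteria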
Target sequence (Q61009 whole entry, looked up): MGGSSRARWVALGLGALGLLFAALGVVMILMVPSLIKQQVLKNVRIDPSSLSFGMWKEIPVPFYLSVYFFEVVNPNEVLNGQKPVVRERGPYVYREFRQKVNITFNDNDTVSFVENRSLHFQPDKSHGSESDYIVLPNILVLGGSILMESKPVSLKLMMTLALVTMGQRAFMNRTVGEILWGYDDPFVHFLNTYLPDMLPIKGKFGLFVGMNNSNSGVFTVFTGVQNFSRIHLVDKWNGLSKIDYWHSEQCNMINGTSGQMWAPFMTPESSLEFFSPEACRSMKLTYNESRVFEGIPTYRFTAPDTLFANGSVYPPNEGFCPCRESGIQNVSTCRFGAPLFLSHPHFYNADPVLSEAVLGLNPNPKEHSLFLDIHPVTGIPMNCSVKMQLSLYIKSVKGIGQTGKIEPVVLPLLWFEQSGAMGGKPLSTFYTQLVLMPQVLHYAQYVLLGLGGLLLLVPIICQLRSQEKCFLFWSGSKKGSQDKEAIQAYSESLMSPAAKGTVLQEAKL
HIV Env fusion = inhibitors of HIV-1 Env-driven cell-cell fusion, primary screen, HeLa-JRFL effector, CEM21 target cells, luciferase. 1.1% of 360,000 active. inhibition, % at 12.3 µM. AID 651610, 2012;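 active = mean replicate inhibition score of at least 50 and every replicate individually at or above 50; inconclusive = only one of the two criteria met; inactive = mean below 50 and not all replicates reaching 50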
PglD inh = C. jejuni PglD acetyltransferase inhibitors, primary screen, biochemical, DTNB colorimetric, single point; purified PglD enzyme, DTNB colorimetric CoA detection; inhibition, % at 12.5 µM; UDP-N-acetylbacillosamine N-acetyltransferase PglD (Campylobacter jejuni); AID 602405, 2012; 0.098% of 360,000 active; in the data active = inhibition above about 16%, passing the limit was not always enough; inconclusive = no clear call, values can overlap the other calls
Rtt109 HAT inh = inhibitors of C. albicans Rtt109/Vps75 HAT, primary screen, biochemical, ThioGlo CoA-SH fluorescence, plate reader | Histone acetyltransferase RTT109 (Candida albicans (strain SC5314 / ATCC MYA-2876)), … | purified Rtt109/Vps75, 4 h | inhibition, % at 34.9 µM | 0.16% of 330,000 active | AID 540336, 2011;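 active = inhibition of at least 50% in every replicate; inconclusive = best replicate reaches 50% inhibition but some replicates fall short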
Glyco luc inh = increase of ERlucT glycosylation luciferase signal, primary screen, N-linked glycosylation inhibitor project, D54 ERlucT cells, luminescence, set 2 | D54 ERlucT glycosylation luciferase reporter, 24 h; percent of 100 nM tunicamycin response | AID 588692, 2011 | 0.23% of 360,000 active | reporter increase, % at 12.5 µM;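 active = mean luciferase reporter signal, scaled so untreated is 0 and the glycosylation-blocking control 100, at or above a set limit in every replicate; inconclusive = mean reaches the limit but not every replicate does; inactive = mean below the limit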;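 also: luciferase carries N-glycosylation sites so blocking glycosylation raises the light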
SR-BI uptake up = activators of SR-BI mediated DiI-HDL uptake, primary screen, ldlA[mSR-BI] CHO cells, DiI fluorescence | 3 h; 100 = double the neutral-control signal | activation, % at 12.5 µM | 0.096% of 320,000 active | AID 504775, 2011;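 active = mean replicate activation of at least 60% and every replicate at or above 60%; inconclusive = mean or all-replicate condition met, but not both; inactive = mean below 60% and not all replicates reaching 60%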
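Test system: SR-BI-overexpressing, LDLR-lacking CHO cells. Measured by: DiI fluorescence, bottom read. Medium: Ham's F12 with 0.5% BSA, HEPES 25 mM, pH 7.4. Timing: 3 h uptake period with compound, 37 °C.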
PglD confirm = PglD acetyltransferase inhibitors, confirmation, biochemical, DTNB absorbance, single point, cherry-picked samples; shares compounds with PglD inh; Purified C. jejuni PglD, DTNB absorbance 412 nm; inhibition, % at 20 µM; 320 tested, under 10 active; AID 743156, 2013;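 active = mean inhibition across replicates of at least 20% with every single replicate also at 20% or more; inconclusive = mean inhibition at least 20% but some replicate falls below 20%; inactive = mean inhibition under 20% and not all replicates reach it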;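 also: initial rate of CoA release by acetyl transfer from AcCoA to the UDP-4-amino sugar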
Hits are given with their value; 0 = inactive; ? = inconclusive; - = not tested or not shown.

SMILES	SR-BI HDL uptake	HIV Env fusion	PglD inh	Rtt109 HAT inh	Glyco luc inh	SR-BI uptake up	PglD confirm
Cc1noc(C)c1NC(=O)N(C)C[C@H]1Oc2ccc(NC(=O)Nc3cccc4ccccc34)cc2CC(=O)N([C@@H](C)CO)C[C@@H]1C	-	0	0	-	-	-	-
COc1ccccc1CNC(=O)c1cc2ccccc2oc1=O	0	0	32.0	0	0	0	0
Cc1nc([N+](=O)[O-])c(Sc2nc3ccccc3n2C)n1Cc1ccccc1	0	0	29.9	0	0	0	0
Cc1ccc(Nc2nc(=O)c3cccnc3s2)cc1	0	-	0	0	0	0	-
CC(C)CC#Cc1cnc2c(c1)C(=O)N([C@@H](C)CO)C[C@H](C)[C@H](CN(C)C(=O)c1ccc(F)cc1)O2	-	0	0	-	-	-	-
COc1cccc(CNCCc2c[nH]c3ccccc23)c1OCc1ccc(F)cc1	0	-	26.3	0	0	0	0
OC(CC#CCN1CCCCC1)(c1ccccc1)c1ccccc1	0	0	27.4	0	0	0	0
COCCNC(=O)C[C@H]1CC[C@@H]2[C@H](COC[C@H](O)CN2S(=O)(=O)c2ccccc2C)O1	-	-	0	-	-	-	-
C[C@@H]1CN([C@H](C)CO)C(=O)Cc2cc(NC(=O)Nc3cccc4ccccc34)ccc2O[C@H]1CN(C)Cc1ccncc1	-	0	0	-	-	-	-
C[C@H]1CCCCO[C@H](CN(C)CC2CCCCC2)[C@@H](C)CN([C@@H](C)CO)C(=O)c2cc(NC(=O)Nc3ccc(F)cc3)ccc2O1	-	?	0	-	-	-	-
COC(=O)c1cccc(NC(=S)NCCC2=CCCCC2)c1	0	-	66.2	0	0	0	0
CC(C)C#Cc1ccc2c(c1)O[C@H](CN(C)Cc1cccnc1)[C@@H](C)CN([C@@H](C)CO)S2(=O)=O	-	0	0	-	-	-	-
O=C(NCc1cccc(Cl)c1)c1ccc(-n2cncn2)c2ccoc12	-	0	22.0	-	0	-	0
O=[N+]([O-])c1ccc(O)c(C=Nc2cccc3ncccc23)c1	0	0	22.6	-	0	0	0
CCC(=O)Nc1cccc2cccnc12	0	0	0	-	0	0	-
CCCNC(=O)C[C@H]1CC[C@@H]2[C@@H](COc3ccc(NC(=O)c4ccc(C(F)(F)F)cc4)cc3C(=O)N2C)O1	-	-	0	-	-	-	-
O=S(=O)(c1ccc(F)cc1)N1CCC(n2cnc3ccccc32)CC1	0	0	0	0	0	0	-
C[C@@H]1CCCCO[C@@H](CN(C)Cc2ccccc2)[C@H](C)CN([C@@H](C)CO)C(=O)c2cc(NC(=O)Cc3ccccc3)ccc2O1	-	0	0	-	-	-	-
Cc1ccc(NC(=O)c2ccc(OCc3c(C)noc3C)cc2)c(C)c1	0	-	0	0	0	-	-
O=S(=O)(c1ccccc1)c1cnn(-c2ccccc2)c1-c1ccc(Cl)cc1	0	0	0	0	0	0	-
O=C(CSc1nnc(-c2ccncc2)n1Cc1ccccc1)Nc1nccs1	0	0	48.1	0	0	0	0
CCCCNC(=O)Nc1nnc(-c2ccccc2)o1	0	0	39.4	0	0	0	0
CCOc1ccccc1NC(=O)N1CCCC1C(=O)Nc1ccc(-n2cnnn2)c(C)c1 (stereo not given)	0	-	25.3	0	0	0	0
COC(=O)C1SCC2C(=O)N(Cc3ccc(F)cc3)CC(=O)N21 (stereo not given)	0	0	26.3	0	0	0	0
CCOc1nc(-c2ccccc2)ccc1-c1noc(-c2cccs2)n1	0	0	21.4	0	0	0	0
SMILES	SR-BI HDL uptake	HIV Env fusion	PglD inh	Rtt109 HAT inh	Glyco luc inh	SR-BI uptake up	PglD confirm
COC(CNc1cc(=O)oc2ccccc12)OC	0	0	22.8	0	0	0	0
O=C(NC1CCS(=O)(=O)C1)/C(=C/c1ccc(Cl)cc1)NC(=O)c1ccccc1 (stereo not given)	0	-	75.9	0	0	0	0
CC(C)c1nc2ccc(NC(=O)C3CCCCC3)cc2[nH]1	0	-	33.6	0	0	0	0
CCOc1cc(C=O)ccc1OCCCN1C(=O)NC(C)(C)C1=O	0	0	0	0	0	0	-
C/C(=N/OCO/N=C(/C)c1ccc(F)cc1)c1ccc(F)cc1	0	0	25.9	0	0	0	0
NCc1csc(Nc2cc(Oc3ccccc3)ncn2)n1	-	0	21.4	-	0	-	0
CN(C(=O)CSc1nc(O)cc(=O)n1C1CCCC1)c1ccccc1	0	0	0	0	0	0	-
CC(C)Cc1nc(N2CCN(C(=O)c3ccco3)CC2)c(C#N)c2c1CCC2	0	-	21.0	0	0	0	?
C[C@@H]1CCCCO[C@@H](CN(C)Cc2ccc(C(F)(F)F)cc2)[C@H](C)CN([C@@H](C)CO)C(=O)c2cc(NC(=O)CCC(F)(F)F)ccc2O1	-	0	0	-	-	-	-
CNC(=O)CCCc1nc(-c2ccccc2Cl)no1	0	0	24.4	0	0	0	0
C[C@@H]1CN([C@H](C)CO)C(=O)c2cc(C#CC(C)(C)O)cnc2O[C@H]1CN(C)Cc1cccc(F)c1	-	0	-	-	-	-	-
COc1ccc(C(=O)NCCc2c[nH]c3ccccc23)cc1S(=O)(=O)N1CCCCC1C (stereo not given)	0	0	0	0	0	0	-
Cn1nc([N+](=O)[O-])nc1N1CCOCC1	0	0	21.3	0	0	0	0
COc1ccc(-c2cc(-c3ccc(OC)cc3)[nH]n2)cc1	0	0	31.8	0	0	0	0
O=C(Nc1ccc(C(=O)N2CCOCC2)cc1)Nc1cccc(Cl)c1	0	0	24.6	0	0	0	0
COc1ccccc1/C=C/C(=O)N1CCN(S(=O)(=O)c2cccs2)CC1	0	0	31.9	0	0	0	0
C[C@H](CO)N1C[C@H](C)[C@H](CN(C)CC2CCCCC2)Oc2ccc(NC(=O)Nc3ccc(F)cc3)cc2C1=O	-	0	0	-	-	-	-
CC(C)NC(=O)N(C)C[C@H]1Oc2ncc(-c3cccc(C#N)c3)cc2C(=O)N([C@@H](C)CO)C[C@@H]1C	-	0	0	-	-	-	-
CCOc1cc(N2CCOCC2)c(OCC)cc1NC(=O)COC(=O)COc1ccc(C#N)cc1	0	0	33.3	0	0	0	0
CO[C@@H]1CN(C)C(=O)c2cc(NS(=O)(=O)c3ccccc3)ccc2OC[C@@H](C)N(Cc2nccs2)C[C@H]1C	-	-	0	-	-	-	-
CC(=O)C1=C(O)C(=O)N(c2cccc(C(=O)O)c2)C1c1ccc(F)cc1 (stereo not given)	0	0	20.6	0	0	0	0
N#Cc1cnn2cc(-c3ncc(C(F)(F)F)cc3Cl)cnc12	0	0	47.2	0	0	0	0

Screens (PubChem BioAssay)
